Assay results gathered from unrelated publications.
Lines come from different studies, so protocols differ.
Target: Calcium/calmodulin-dependent protein kinase type II subunit alpha (CAMK2A, Homo sapiens, UniProt Q9UQM7)

| SMILES | test | conditions | quantity | value |
| --- | --- | --- | --- | --- |
| CCCCCCCCCCCCCCCCCCCCCCO | enzyme activity, inhibitor | 10 µM | inhibition | -5% |
| COc1ccc2oc(-c3ccc4nc(N)oc4c3)c/c(=N\c3ccccc3NC(=O)CCN)c2c1 | binding | 1 µM | remaining binding | 93% |
| CCCCCCCCCCCO | enzyme activity, inhibitor | 10 µM | inhibition | -20% |
| CCCCC(=O)Nc1ccc(-c2ccc3ncn(CCC)c(=O)c3c2)cn1 | binding, competition with immobilised ligand | 0.5 µM | remaining binding | 100% |
| CC(C)S(=O)(=O)c1ccc2nccc(Nc3ccc4sc(C5CCCC5)nc4c3)c2c1 | enzyme activity, inhibitor | 1 µM | activity vs control | 104% |
| C=CC(=O)N1CCC([C@@H]2CCNc3c(C(N)=O)c(-c4ccc(Oc5ccccc5)cc4)nn32)CC1 | enzyme activity, inhibitor | 1 µM | inhibition | 0% |
| COc1ccc2[nH]c3c4[nH]c5ccc(OC)cc5c4c4c(c3c2c1)C(=O)NC4=O | binding | 1 µM | remaining binding | 70% |
| C1=C/COCc2cc(ccc2OCCN2CCCC2)Nc2nccc(n2)-c2cccc(c2)COC/1 | binding | 0.1 µM | remaining binding | 91% |
| C[C@H]1CC[C@H](n2c3cnccc3c3cnc(Nc4ccc5c(n4)CCN(C(=O)CO)C5)nc32)CC1 | cell-free assay | 1 µM | remaining signal | 33% |
| CO[C@@H]1[C@H](N(C)C(=O)c2ccccc2)C[C@H]2O[C@]1(C)n1c3ccccc3c3c4c(c5c6ccccc6n2c5c31)C(=O)NC4 | enzyme activity, inhibitor | 1 µM | inhibition | 94% |
